Experimental findings from ChEMBL document CHEMBL1157616, “Identification of 2-anilino-9-methoxy-5,7-dihydro-6H-pyrimido[5,4-d][1]benzazepin-6-ones as dual PLK1/VEGF-R2 kinase inhibitor chemotypes by structure-based lead generation” (J Med Chem, 2010) are described below.

The source made the active and inactive calls. No rule for the calls is given here.

One experiment concerns NCI60. Description: Antiproliferative activity against human NCI60 cells at 10 uM after 48 hrs by sulforhodamine B assay. Format: functional, cell-based. The gist of the method:
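NCI 60-cell-line prescreen with compound given once at 10 μM. Cells grown in RPMI 1640 with 5% FBS and 2 mM L-glutamine, plated 24 h before dosing, then exposed 48 h at 37 °C. Fixed with cold TCA, stained with SRB, absorbance read at 515 nm, and percent growth taken relative to time-zero and control wells.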
(In SRB staining, fixed cells bind dye roughly in proportion to their protein.)

Experiment [1] addresses Serine/threonine-protein kinase PLK1 (Homo sapiens, UniProt P53350). Description: Inhibition of PLK1 assessed as [33Pi] incorporation by microplate scintillation counting in presence of 1 uM ATP.
In a further experiment the target is Insulin receptor (Homo sapiens, UniProt P06213). Description: Inhibition of INSR assessed as [33Pi] incorporation by microplate scintillation counting in presence of 1 uM ATP. The gist of the method: (§1)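 Substrates: Poly(Glu,Tyr)4:1 for VEGFR2; Poly(Glu,Tyr) or Poly(Ala,Glu,Lys,Tyr) for INS-R; RBER-CHKtide or casein for PLK1. Incubated 30 °C, 80 min, stopped with 2% H3PO4. Singlicate; activity referenced to no-enzyme and no-inhibitor controls.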

Experiment [2] concerns the target T1, Vascular endothelial growth factor receptor 2 (Homo sapiens, UniProt P35968). Description: Inhibition of VEGFR2 assessed as [33Pi] incorporation by microplate scintillation counting in presence of 1 uM ATP. The gist of the method:
as §1

Experiment [3] concerns the target T1, Vascular endothelial growth factor receptor 2. Nature of the experiment: Inhibition of VEGFR2 in HUE cells assessed as inhibition of VEGF-induced autophosphorylation treated for 90 mins before VEGF challenge by ELISA. Format: cell-based. Background: In an ELISA, binding on a coated surface is turned into a signal by an enzyme label.

As usually defined, the IC50 is the midpoint of a concentration-inhibition curve.

Chain of Insulin receptor (P06213 28-758 limits assumed): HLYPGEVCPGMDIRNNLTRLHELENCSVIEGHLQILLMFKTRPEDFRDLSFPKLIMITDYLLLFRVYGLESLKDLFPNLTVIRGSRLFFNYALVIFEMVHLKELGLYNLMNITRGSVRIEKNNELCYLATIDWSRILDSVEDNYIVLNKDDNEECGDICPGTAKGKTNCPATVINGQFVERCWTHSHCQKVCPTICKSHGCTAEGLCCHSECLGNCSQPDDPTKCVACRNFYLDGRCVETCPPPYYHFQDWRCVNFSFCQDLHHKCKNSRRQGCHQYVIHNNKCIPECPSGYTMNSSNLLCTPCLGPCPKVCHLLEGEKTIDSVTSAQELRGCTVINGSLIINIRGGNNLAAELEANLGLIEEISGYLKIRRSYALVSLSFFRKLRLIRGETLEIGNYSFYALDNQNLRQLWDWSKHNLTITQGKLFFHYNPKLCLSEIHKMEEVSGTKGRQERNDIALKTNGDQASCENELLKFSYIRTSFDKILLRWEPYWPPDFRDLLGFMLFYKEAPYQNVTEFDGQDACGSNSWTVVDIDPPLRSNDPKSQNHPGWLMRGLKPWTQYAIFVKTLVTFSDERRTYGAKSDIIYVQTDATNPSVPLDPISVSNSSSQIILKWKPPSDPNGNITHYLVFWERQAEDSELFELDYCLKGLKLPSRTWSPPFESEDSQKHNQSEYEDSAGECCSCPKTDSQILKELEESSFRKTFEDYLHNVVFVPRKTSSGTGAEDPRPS
Chain of Insulin receptor (P06213 763-1382 limits assumed): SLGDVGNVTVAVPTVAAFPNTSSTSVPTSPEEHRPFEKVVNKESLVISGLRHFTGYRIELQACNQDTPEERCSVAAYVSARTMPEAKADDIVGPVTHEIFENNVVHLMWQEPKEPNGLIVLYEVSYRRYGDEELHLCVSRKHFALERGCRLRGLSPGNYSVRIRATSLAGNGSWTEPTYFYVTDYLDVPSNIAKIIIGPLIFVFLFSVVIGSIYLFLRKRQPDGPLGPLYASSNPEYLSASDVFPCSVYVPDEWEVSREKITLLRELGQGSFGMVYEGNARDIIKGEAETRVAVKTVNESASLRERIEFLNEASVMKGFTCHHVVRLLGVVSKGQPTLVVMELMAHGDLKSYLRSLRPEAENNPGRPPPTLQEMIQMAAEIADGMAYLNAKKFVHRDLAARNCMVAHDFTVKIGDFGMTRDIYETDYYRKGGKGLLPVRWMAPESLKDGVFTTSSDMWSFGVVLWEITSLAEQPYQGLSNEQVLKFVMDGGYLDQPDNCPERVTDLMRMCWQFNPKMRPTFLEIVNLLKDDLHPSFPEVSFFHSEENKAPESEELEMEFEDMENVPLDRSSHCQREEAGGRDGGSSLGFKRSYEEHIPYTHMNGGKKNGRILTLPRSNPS
Chain of Serine/threonine-protein kinase PLK1 (P53350 whole entry): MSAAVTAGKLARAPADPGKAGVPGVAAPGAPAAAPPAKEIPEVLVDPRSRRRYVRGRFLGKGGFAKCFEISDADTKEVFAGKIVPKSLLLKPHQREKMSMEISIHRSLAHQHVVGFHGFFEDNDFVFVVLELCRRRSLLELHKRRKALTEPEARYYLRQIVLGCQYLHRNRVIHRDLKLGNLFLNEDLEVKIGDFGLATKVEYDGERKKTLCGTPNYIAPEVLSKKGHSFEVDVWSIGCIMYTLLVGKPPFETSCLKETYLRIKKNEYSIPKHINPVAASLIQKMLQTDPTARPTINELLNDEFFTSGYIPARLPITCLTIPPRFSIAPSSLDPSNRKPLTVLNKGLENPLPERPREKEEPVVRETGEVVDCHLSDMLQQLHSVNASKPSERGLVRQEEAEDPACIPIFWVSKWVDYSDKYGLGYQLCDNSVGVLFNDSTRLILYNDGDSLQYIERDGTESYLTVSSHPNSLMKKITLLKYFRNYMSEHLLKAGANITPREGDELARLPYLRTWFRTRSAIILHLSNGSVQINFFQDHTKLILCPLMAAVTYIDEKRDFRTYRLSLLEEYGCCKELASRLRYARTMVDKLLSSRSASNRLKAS
T1 sequence (P35968 whole entry): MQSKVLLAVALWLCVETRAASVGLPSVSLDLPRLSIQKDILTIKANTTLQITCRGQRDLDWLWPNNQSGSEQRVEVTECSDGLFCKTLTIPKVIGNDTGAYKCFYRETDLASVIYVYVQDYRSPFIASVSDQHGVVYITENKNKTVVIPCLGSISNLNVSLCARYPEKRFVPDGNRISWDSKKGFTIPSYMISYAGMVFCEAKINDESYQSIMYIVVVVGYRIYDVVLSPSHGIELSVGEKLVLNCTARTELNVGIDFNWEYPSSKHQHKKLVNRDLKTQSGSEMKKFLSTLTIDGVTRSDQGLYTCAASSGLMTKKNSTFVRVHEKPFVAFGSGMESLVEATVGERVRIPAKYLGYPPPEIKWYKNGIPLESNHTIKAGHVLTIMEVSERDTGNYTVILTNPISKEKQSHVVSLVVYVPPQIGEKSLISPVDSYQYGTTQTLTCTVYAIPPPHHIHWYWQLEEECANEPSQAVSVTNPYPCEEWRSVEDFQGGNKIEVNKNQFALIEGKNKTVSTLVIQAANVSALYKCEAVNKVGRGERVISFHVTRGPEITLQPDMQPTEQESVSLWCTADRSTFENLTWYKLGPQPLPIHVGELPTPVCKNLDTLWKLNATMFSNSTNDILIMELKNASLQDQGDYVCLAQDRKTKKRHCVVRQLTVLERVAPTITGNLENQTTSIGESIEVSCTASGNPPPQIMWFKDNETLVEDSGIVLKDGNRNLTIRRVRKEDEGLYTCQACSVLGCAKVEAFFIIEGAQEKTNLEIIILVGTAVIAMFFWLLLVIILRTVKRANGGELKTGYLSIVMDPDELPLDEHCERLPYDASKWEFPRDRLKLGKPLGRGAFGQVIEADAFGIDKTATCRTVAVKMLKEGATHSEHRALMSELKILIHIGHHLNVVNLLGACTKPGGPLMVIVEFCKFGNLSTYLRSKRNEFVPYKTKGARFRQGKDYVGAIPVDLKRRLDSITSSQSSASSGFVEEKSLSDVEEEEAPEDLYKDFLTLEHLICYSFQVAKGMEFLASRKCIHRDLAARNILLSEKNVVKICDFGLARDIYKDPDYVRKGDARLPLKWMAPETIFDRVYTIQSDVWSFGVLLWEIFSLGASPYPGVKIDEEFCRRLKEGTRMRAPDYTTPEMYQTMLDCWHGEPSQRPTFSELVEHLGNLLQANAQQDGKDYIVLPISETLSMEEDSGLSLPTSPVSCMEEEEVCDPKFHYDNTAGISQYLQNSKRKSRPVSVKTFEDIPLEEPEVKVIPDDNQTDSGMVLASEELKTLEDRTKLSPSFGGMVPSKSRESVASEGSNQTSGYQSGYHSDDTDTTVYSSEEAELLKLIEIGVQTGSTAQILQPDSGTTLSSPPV

Take `Cc1cc(O)ccc1Nc1ncc2c(n1)-c1ccccc1NC(=O)C2`: the result in the experiment on NCI60 was Active. For the same compound, the IC50 in experiment [1] is 20 µM; at Insulin receptor it was > 100 µM; in experiment [2], 1.2 µM.

`COc1ccc2c(c1)NC(=O)Cc1cnc(Nc3ccc(O)cc3)nc1-2`: the outcome in the experiment with NCI60 was Active. The IC50 in experiment [1] was 0.75 µM; at Insulin receptor, > 100 µM; in experiment [2], 0.028 µM.

Turning to `COc1ccc(Nc2ncc3c(n2)-c2cnccc2NC(=O)C3)cc1`, the outcome with NCI60 was Active. The IC50 in experiment [1] is 2.5 µM; at Insulin receptor, > 100 µM; in experiment [2], 0.19 µM.

Regarding `COc1ccc(Nc2ncc3c(n2)-c2ncccc2NC(=O)C3)cc1`, the outcome in the experiment with NCI60 was Active. In addition, the IC50 was > 100 µM in experiment [1], > 100 µM at Insulin receptor and 1.5 µM in experiment [2].

As for `COc1ccc2c(c1)NC(=O)Cc1cnc(Nc3ccc(OC)c(O)c3)nc1-2`, the outcome in the experiment on NCI60 was Active. Also, the IC50 is 0.14 µM in experiment [1], > 100 µM at Insulin receptor and 0.018 µM in experiment [2].

Regarding `O=C1Cc2cnc3cc(-c4ccccc4)nn3c2-c2ccccc2N1`, the result in the experiment on NCI60 was Active. The results for the IC50 (in experiment [1]; at Insulin receptor; in experiment [2]) were > 100 µM, > 100 µM and 0.63 µM, respectively.

Take `O=C1Cc2cnc(Nc3ccc(O)c(Cl)c3)nc2-c2ncccc2N1`: the result with NCI60 was Active. The IC50 in experiment [1] was > 100 µM; on Insulin receptor, > 100 µM; in experiment [2] it was 0.67 µM.

As for `O=C1Cc2cnc(Nc3ccc(Br)cc3)nc2-c2ccccc2N1`, in the experiment on NCI60, the outcome was Active. For the same compound, the figures for the IC50 (in experiment [1]; on Insulin receptor; in experiment [2]) were > 100 µM, > 100 µM and 0.29 µM, respectively.

`Cn1c(=O)c2cc3c(nc2n(C)c1=O)-c1ccccc1NC(=O)C3`: the result with NCI60 was Active. Moreover, the IC50 (in experiment [1]; on Insulin receptor; in experiment [2]) was > 100 µM throughout.

Turning to `COc1ccc2c(c1)NC(=O)Cc1cnc3ccnn3c1-2`, the outcome in the experiment on NCI60 was Active. Further, the IC50 in experiment [1] is > 100 µM; at Insulin receptor, > 100 µM; in experiment [2], 8.6 µM.

Consider `O=C1Cc2cnc(Nc3ccc(Cl)cc3)nc2-c2ccccc2N1`, for which the outcome in the experiment on NCI60 was Active. The IC50 in experiment [1] was > 100 µM; on Insulin receptor, > 100 µM; in experiment [2], 0.19 µM.

Take `O=C1Cc2cc3c(=O)[nH]c(=O)[nH]c3nc2-c2cnccc2N1`: the outcome in the experiment with NCI60 was Active. The IC50 (in experiment [1]; on Insulin receptor; in experiment [2]) was > 100 µM in each case.

For the compound `CCOc1ccc(Nc2ncc3c(n2)-c2ncccc2NC(=O)C3)cc1`, the outcome in the experiment with NCI60 was Active. For the same compound, the IC50 in experiment [1] is > 100 µM; at Insulin receptor, > 100 µM; in experiment [2], 2 µM.

For `O=C1Cc2cnc(Nc3ccc(O)cc3)nc2-c2cnccc2N1`, in the experiment with NCI60, the result was Active. Moreover, the figures for the IC50 (in experiment [1]; at Insulin receptor; in experiment [2]) were 2.6 µM, > 100 µM and 0.13 µM, respectively.

Regarding `O=C1Cc2cnc(Nc3cccc(O)c3)nc2-c2ccccc2N1`, the outcome in the experiment with NCI60 was Active. Also, the IC50 in experiment [1] is 19 µM; on Insulin receptor, > 100 µM; in experiment [3] it was 1.6 µM; in experiment [2], 0.051 µM.

In the case of `O=C1Cc2cnc(Nc3cccc(O)c3)nc2-c2cnccc2N1`, the outcome in the experiment on NCI60 was Active. Also, the IC50 in experiment [1] is 2.3 µM; at Insulin receptor it was > 100 µM; in experiment [2] it was 0.14 µM.

Regarding `O=C1Cc2cc3c(=O)[nH]c(=O)[nH]c3nc2-c2ncccc2N1`, the result in the experiment on NCI60 was Active. Also, the figures for the IC50 (in experiment [1]; on Insulin receptor; in experiment [2]) were > 100 µM, > 100 µM and 66 µM, respectively.

As for `O=C1Cc2cnc(Nc3ccc([N+](=O)[O-])cc3)nc2-c2ccccc2N1`, the outcome in the experiment with NCI60 was Active. The figures for the IC50 (in experiment [1]; on Insulin receptor; in experiment [2]) were > 100 µM, 22 µM and 0.33 µM, respectively.

In the case of `O=C1Cc2cnc(Nc3ccccc3Cl)nc2-c2ccccc2N1`, the outcome in the experiment with NCI60 was Active. The IC50 in experiment [1] was 73 µM; at Insulin receptor, > 100 µM; in experiment [2], 6.1 µM.

Take `COc1ccc2c(c1)NC(=O)Cc1cc3c(=O)n(C)c(=O)n(C)c3nc1-2`: in the experiment on NCI60, the outcome was Active. In addition, the IC50 (in experiment [1]; on Insulin receptor; in experiment [2]) was > 100 µM in each case.

`Cc1ccc(Nc2ncc3c(n2)-c2ccccc2NC(=O)C3)cc1`: the outcome in the experiment with NCI60 was Active. The IC50 was > 100 µM in experiment [1], > 100 µM on Insulin receptor and 0.19 µM in experiment [2].

On to `O=C1Cc2cc3c(=O)[nH]c(=O)[nH]c3nc2-c2ccccc2N1`, for which the outcome in the experiment with NCI60 was Active. Also, the IC50 (in experiment [1]; at Insulin receptor; in experiment [2]) was > 100 µM throughout.

Turning to `COc1ccc2c(c1)NC(=O)Cc1cnc(Nc3cccc(O)c3)nc1-2`, the result with NCI60 was Active. In addition, the IC50 in experiment [1] was 0.84 µM; on Insulin receptor, > 100 µM; in experiment [2], 0.015 µM.

As to `O=C1Cc2cnc(Nc3ccc(I)cc3)nc2-c2ccccc2N1`, the outcome in the experiment with NCI60 was Active. For the same compound, the IC50 in experiment [1] is 15 µM; on Insulin receptor, > 100 µM; in experiment [2] it was 0.4 µM.

On to `COc1ccc2c(c1)NC(=O)Cc1cnc3cc(-c4ccccc4)nn3c1-2`, for which the result in the experiment on NCI60 was Active. The IC50 in experiment [1] amounted to 17 µM; on Insulin receptor, 11 µM; in experiment [2], 1.8 µM.

`O=C1Cc2cnc3ccnn3c2-c2ccccc2N1`: the outcome in the experiment with NCI60 was Active. Further, the results for the IC50 (in experiment [1]; at Insulin receptor; in experiment [2]) were > 100 µM, > 100 µM and 12 µM, respectively.

In the case of `O=C1Cc2cnc(Nc3ccccc3O)nc2-c2ccccc2N1`, the result in the experiment on NCI60 was Active. For the same compound, the IC50 in experiment [1] was 14 µM; at Insulin receptor it was > 100 µM; in experiment [2], 0.53 µM.

For the compound `O=C1Cc2cnc(Nc3ccccc3)nc2-c2ccccc2N1`, the outcome with NCI60 was Active. The figures for the IC50 (in experiment [1]; on Insulin receptor; in experiment [2]) were > 100 µM, > 100 µM and 0.14 µM, respectively.

Consider `O=C1Cc2cnc3cc(-c4ccccc4)nn3c2-c2cnccc2N1`, for which, in the experiment with NCI60, the outcome was Active. Moreover, the IC50 in experiment [1] is > 100 µM; at Insulin receptor, > 100 µM; in experiment [2] it was 2 µM.

With `COc1ccc2c(c1)NC(=O)Cc1cnc3ncnn3c1-2`, the outcome in the experiment with NCI60 was Active. In addition, the concentration for half-maximal inhibition (IC50) (in experiment [1]; on Insulin receptor; in experiment [2]) was > 100 µM each time.

Take `O=C1Cc2cnc(Nc3ccccc3Br)nc2-c2ccccc2N1`: the result in the experiment on NCI60 was Active. In addition, the half-inhibitory concentration (IC50) is > 100 µM in experiment [1], > 100 µM at Insulin receptor and 57 µM in experiment [2].

Regarding `O=C1Cc2cnc(Nc3cccc(O)c3)nc2-c2ncccc2N1`, the outcome with NCI60 was Active. Further, the IC50 was > 100 µM in experiment [1], > 100 µM at Insulin receptor and 2.6 µM in experiment [2].

As to `O=C1Cc2cnc3cc(-c4ccccc4)nn3c2-c2ncccc2N1`, in the experiment on NCI60, the result was Active. Also, the IC50 in experiment [1] was > 100 µM; at Insulin receptor, > 100 µM; in experiment [2] it was 16 µM.

For `O=C1Cc2c([nH]c3ccc(Br)cc23)-c2ccccc2N1`, the result with NCI60 was Active.

In the case of `COc1ccc(Nc2ncc3c(n2)-c2ccc(OC)cc2NC(=O)C3)cc1`, the result with NCI60 was Active. Moreover, the IC50 in experiment [1] is 0.35 µM; on Insulin receptor it was > 100 µM; in experiment [2] it was 0.05 µM.

For the compound `O=C1Cc2cnc(Nc3ccc(O)cc3)nc2-c2ncccc2N1`, in the experiment on NCI60, the result was Active. The IC50 in experiment [1] is 55 µM; at Insulin receptor it was > 100 µM; in experiment [2], 2.7 µM.

Regarding `COc1ccc2c(c1)NC(=O)Cc1cc3c(=O)[nH]c(=O)[nH]c3nc1-2`, the outcome in the experiment with NCI60 was Active. Moreover, the IC50 (in experiment [1]; at Insulin receptor; in experiment [2]) was > 100 µM each time.

With `Cn1c(=O)c2cc3c(nc2n(C)c1=O)-c1cnccc1NC(=O)C3`, the outcome in the experiment on NCI60 was Active. For the same compound, the IC50 (in experiment [1]; on Insulin receptor; in experiment [2]) was > 100 µM throughout.

Turning to `O=C1Cc2cnc3ccnn3c2-c2ncccc2N1`, in the experiment with NCI60, the result was Active. In addition, the IC50 in experiment [1] was > 100 µM; on Insulin receptor, > 100 µM; in experiment [2] it was 87 µM.

On to `O=C1Cc2cnc3ncnn3c2-c2ncccc2N1`, for which the result in the experiment with NCI60 was Active. The IC50 (in experiment [1]; on Insulin receptor; in experiment [2]) was > 100 µM throughout.

As to `Cn1c(=O)c2cc3c(nc2n(C)c1=O)-c1ncccc1NC(=O)C3`, in the experiment on NCI60, the outcome was Active. The IC50 (in experiment [1]; on Insulin receptor; in experiment [2]) was > 100 µM each time.
